How the values were obtained:
[1] = In Vitro evaluation for the growth inhibition of Subline (P388/CP) Leukemia cell lines; assay type: functional, cell-based, Mus musculus
Procedure, shortened: (§1)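 Cells were continuously exposed to drug for 72 h in 96-well cultures. IC50 is the drug concentration (μM) inhibiting cell growth by 50%. Determinations were run in triplicate.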

[2] = In Vitro evaluation for the growth inhibition of Subline (P388/AMSA) Leukemia cell lines; assay type: functional, cell-based, Mus musculus; procedure, shortened: as §1
P388 = assay: In Vitro evaluation for the growth inhibition of Wildtype P388 Leukemia cell lines; assay type: functional, cell-based; details: Mus musculus; procedure, shortened: as §1
Mus musculus [3] = assay: Compound was treated in vivo for percent increase in life span of treated animals (optimal dose 20 mg/kg, ip) compared with […]/W bearing control animals; assay type: functional
Mus musculus [4] = assay: Compound was treated in vivo for percent increase in life span of treated animals (optimal dose 100 mg/kg, ip) compared with […]/W bearing control animals; assay type: functional
Mus musculus [5] = assay: Compound was treated in vivo for percent increase in life span of treated animals (optimal dose 13.3 mg/kg, ip) compared with […]/W bearing control animals; assay type: functional, organism-based; parameters: dose 13.3 mg/kg; details: at 13.3 mg/kg
Mus musculus [6] = assay: Compound was treated in vivo for percent increase in life span of treated animals (optimal dose 13.3 mg/kg) compared with […]/CP bering control animals; assay type: functional, organism-based; parameters: dose 13.3 mg/kg; details: at 13.3 mg/kg
Mus musculus [7] = assay: Compound was treated in vivo for percent increase in life span of treated animals (optimal dose 5.3 mg/kg, ip) compared with P338/W bearing control animals; assay type: functional, organism-based; parameters: dose 5.3 mg/kg; details: at 5.3 mg/kg
Mus musculus [8] = assay: Compound was treated in vivo for percent increase in life span of treated animals (optimal dose 5.5 mg/kg, ip) compared with P338/W bearing control animals; assay type: functional, organism-based; parameters: dose 5.5 mg/kg; details: at 5.5 mg/kg
Mus musculus [9] = assay: Compound was treated in vivo for percent increase in life span of treated animals (optimal dose 30 mg/kg, ip) compared with […]/W bearing control animals; assay type: functional
Mus musculus [10] = assay: Compound was treated in vivo for percent increase in life span of treated animals (optimal dose 45 mg/kg, ip) compared with […]/W bearing control animals; assay type: functional
Mus musculus [11] = assay: Compound was treated in vivo for percent increase in life span of treated animals (optimal dose 65 mg/kg, ip) compared with P338/W bearing control animals; assay type: functional

Row | Compound | IC50 ([1]; Mus musculus) [nM] | IC50 (P388) [nM] | IC50 ([2]; Mus musculus) [nM] | further results
1 | CISPLATIN [listing 1 of 2 here] | – | – | – | IC50 [1]: 5300 nM; IC50 [2]: 5500 nM
2 | Cl.NCCNCCCCCCNC(=O)c1cccc2cc3ccccc3nc12 | 350 | 510 | 1100 | Increase in life-span (Mus musculus [3]): 23%
3 | Cl.NCCNCCCCCCNC(=O)c1ccc2nc3ccccc3cc2c1 | 3800 | 3600 | – | Increase in life-span (Mus musculus [4]): <20%
4 | DICHLORO(ETHYLENEDIAMINE) PLATINUM (II) [listing 1 of 2 here] | – | – | – | Increase in life-span (Mus musculus [5]): 70%; Increase in life-span (Mus musculus [6]): < 20%
5 | CISPLATIN [listing 2 of 2 here] | – | – | – | Increase in life-span (Mus musculus [7]): 120%; Increase in life-span (Mus musculus [8]): < 20%
6 | Cl.NCCNCCCNC(=O)c1cccc2cc3ccccc3nc12 | 590 | 740 | 1600 | Increase in life-span (Mus musculus [9]): 64%
7 | DICHLORO(ETHYLENEDIAMINE) PLATINUM (II) [listing 2 of 2 here] | – | – | – | IC50 [1]: 1030 nM
8 | Cl.NCCNCCCNC(=O)c1ccc2nc3ccccc3cc2c1 | 4900 | 3800 | – | Increase in life-span (Mus musculus [4]): <20%
9 | Cl.NCCNCCCNC(=O)c1cccc2c(N)c3ccccc3nc12 | 2600 | 3100 | 870 | Increase in life-span (Mus musculus [10]): 45%
10 | Cl.NCCNCCCCCCNC(=O)c1cccc2c(N)c3ccccc3nc12 | 2300 | 5200 | – | Increase in life-span (Mus musculus [11]): <20%

— ChEMBL document CHEMBL1125515, “DNA-directed alkylating agents. 5. Acridinecarboxamide derivatives of (1,2-diaminoethane)dichloroplatinum(II)” (J Med Chem, 1992)
